MC4R antag cAMP – MC4R antagonists of cAMP signaling, primary screen, cell-based, TR-FRET, antagonist arm of biased-ligand search; Melanocortin receptor 4 (Homo sapiens), P32245; MC4R-expressing cells, MTII-stimulated cAMP, LANCE TR-FRET; inhibition, % at 6.5 µM; 360,000 compounds, 0.48% hits; AID 540295, 2011;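 active means inhibition above its plate's cutoff, the mean of tested wells on that plate plus 3 SD, cut at about 29% in these data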;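 further: 0% = Melanotan II alone and 100% = Melanotan II plus saturating MCL0020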
Target sequence (P32245 whole entry, looked up): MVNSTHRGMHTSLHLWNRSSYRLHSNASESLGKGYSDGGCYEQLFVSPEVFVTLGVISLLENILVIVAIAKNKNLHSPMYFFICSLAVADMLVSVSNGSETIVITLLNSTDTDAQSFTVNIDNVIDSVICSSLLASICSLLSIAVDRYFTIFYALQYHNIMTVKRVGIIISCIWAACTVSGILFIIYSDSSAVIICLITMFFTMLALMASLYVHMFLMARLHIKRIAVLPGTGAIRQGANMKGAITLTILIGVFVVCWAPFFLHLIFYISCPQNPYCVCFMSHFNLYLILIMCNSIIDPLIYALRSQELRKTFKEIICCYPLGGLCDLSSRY
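System: U2OS-MC4R stable cell line; Technique: Eu-cAMP/anti-cAMP TR-FRET, emission 671 nm; Repeats: single well per compound; Also added: Melanotan II; Dosing: one concentration, 6.5 µM nominal; Schedule: 30-min compound, 1-h challenge, 1-h detection, room temperature.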
B2AR ag – beta2AR agonists driving receptor internalization, primary screen, cell-based, FAP fluorogen, flow cytometry; Am2.2-beta2AR cells; response, % (test concentration not listed); 340,000 compounds, 0.43% hits; AID 504454, 2011;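 active means response above a set limit, near 3 SD of response in nonfluorescent compounds, cut at about 42% in these data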
MC4R ag barr – MC4R agonists recruiting beta-arrestin, primary screen, cell-based, luminescence, agonist arm of biased-ligand search. U2OS MC4R beta-arrestin complementation; percent of melanotan II response, DMSO zero. 360,000 compounds, 0.98% hits. activation, % at 8.9 µM. Melanocortin receptor 4 (Homo sapiens), P32245;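 active means activation above a per-plate cutoff, the mean activation of sample wells on that plate plus 3 SD, cut at about 8% in these data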
TAAR1 ag – human TAAR1 agonists, primary screen, Fluo-8 calcium fluorescence, CHO RD-HGA16 cells. vehicle wells 0%, saturating PEA agonist 100%. activation, % at 3 µM. 360,000 compounds, 0.99% hits. AID 624467, 2012;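 active means activation above the mean activation of all test compounds in the run plus 3 SD, cut at about 38% in these data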
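Signal – calcium-sensitive Fluo-8 signal, excitation 470-495, emission 515-575 nm · System – RD-HGA16 (CHO) cells co-expressing Gα16 and hTAAR1 · Incubation – 17-24 h seeding, 75 min 37 °C dye, 30 min RT · Compound dosing – 3 µM single concentration · Repeats – no replicates (n 1)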
TAAR1 antagonist – human TAAR1 antagonists, primary screen, Fluo-8 calcium fluorescence, CHO RD-HGA16 cells | antagonist | inhibition, % at 3 µM | 360,000 compounds, 1.5% hits | AID 624466, 2012;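 active means inhibition above a per-plate cutoff, the mean inhibition of test compounds on that plate plus 3 SD, cut at about 49% in these data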;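 further: 0% = DMSO plus EC80 beta-PEA response and 100% = DMSO alone without agonist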
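System: RD-HGA16 CHO cells with stable hTAAR1 and Gα16 | Probe or stimulus: EC80 β-phenethylamine stimulus | Dosing: 3 µM, single point | Times: Dye loading 75 min at 37 °C, then 30 min room temperature | Measured by: Fluo-8 calcium-sensitive fluorescence | Read-out basis: % inhibition of agonist calcium response | Replicates: n of 1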
HTR2A ag – mouse Htr2a agonists via beta-arrestin recruitment, primary screen, cell-based, luminescence; CHO-K1 mHTR2A beta-arrestin complementation; percent of 30 µM serotonin response; activation, % at 7.6 µM; 360,000 compounds, 0.66% hits;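 active means activation above a run cutoff, the mean activation of all tested compounds plus 3 SD, cut at about 14% in these data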;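 further: 0% = plate median of compound wells and 100% = 30 µM serotonin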
MC4R barr ag – MC4R beta-arrestin agonists, retest, confirmation, cell-based, luminescence, U2OS. 2,400 compounds, 31% hits. activation, % at 8.9 µM. shares compounds with MC4R ag barr. U2OS MC4R beta-arrestin recruitment; scaled DMSO 0%, Melanotan II 100%. AID 602192, 2012;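 active means mean activation across replicates above the hit cutoff set in the earlier primary screen, cut at about 8% in these data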
MOR DOR agonist – agonists of MOR-DOR heterodimerization, counter-screen for MC4R biased agonist project, cell-based, luminescence. shares compounds with MC4R ag barr. 2,400 compounds, 5.8% hits. AID 602194, 2012. U2OS PathHunter beta-arrestin, beta-gal luminescence; percent of deltorphin B response, DMSO zero. activation, % at 9.2 µM;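 active means mean activation across replicates exceeds the hit threshold derived in the earlier primary screen, cut at about 18% in these data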;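 further: 100% = deltorphin B at 0.9 µM final and 0% = DMSO alone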
The depositor's hits bear a star; x = not tested or not shown. Rows were chosen to be rich in hits. Some 4.3% of all compounds tested hit in one or more screens of this group.

SMILES	MC4R antag cAMP	B2AR ag	MC4R ag barr	TAAR1 ag	TAAR1 antagonist	HTR2A ag	MC4R barr ag	MOR DOR agonist
C=C(C)COc1ccc(-c2nc(N)nc(C)c2Oc2ccccc2OC)c(O)c1	5	8	1	2	15	-5	x	x
CCN(CC)S(=O)(=O)c1ccc(Cl)c(NC(=O)COc2ccc(OC)cc2)c1	-11	-2	31*	27	58*	-3	17*	26*
FC(F)Sc1ccc(NC(=S)NC(c2ccccc2)c2ccccc2)cc1	13	3	9.6*	15	11	-3	4	9
O=C(COc1ccc2ccccc2c1)Nc1ccc2c3c(cccc13)CC2	-6	10	34*	5	23	2	7	4
CC(=O)Nc1ccc(CCc2nc3ccccc3[nH]2)cc1	-3	-8	1	5	-9	0	x	x
Cc1cccc(C(=O)Nc2sc3c(c2C#N)CCCCC3)c1	-2	3	17*	7	-2	8	-1	5
COc1ccccc1C(=O)O/N=C1/CCCc2c1ccc(OC)c2[N+](=O)[O-]	-1	5	20*	10	28	0	6	9
OCCN1CN(c2ccccc2)C(=S)N(c2ccccc2)C1	x	x	x	2	-17	x	x	x
Cc1nnc(NC(=O)c2ccc(S(=O)(=O)N3CC(C)CC(C)C3)cc2)o1 (centres undefined)	24	3	0	3	-6	2	x	x
Cc1cc(NC(=O)CCN2C(=O)/C(=C/c3ccccc3Cl)SC2=S)no1	4	1	16*	4	6	1	5	3
O=C(CN1CCN(c2ccccc2)CC1)Nc1ccc(Oc2ccccc2)cc1	4	-2	19*	12	11	8	6	5
COc1ccc(-c2nc3c(C)cc(Br)cn3c2Cc2ccccc2C(F)(F)F)cc1OC	x	x	x	1	-27	x	x	x
O=C(CCCOC(=O)c1ccc(O)cc1O)c1ccc(Br)cc1	5	-3	10*	1	30	0	8.7*	7
Cc1cc(C)cc(OCC(=O)Nc2nc(-c3ccccn3)cs2)c1	-9	1	12*	7	-10	1	3	3
O=C(Nc1ccc(F)cc1)c1cc(-c2ccncc2)nc2c(Cl)cccc12	-2	1	12*	0	-2	6	1	10
O=C(CCSc1nnc2ccc3ccccc3n12)Nc1ccc(F)cc1	8	-2	39*	19	-4	-3	4	8
Cc1ccccc1C(=O)N[C@H](C(=O)Nc1ccc(Cl)c(Cl)c1)C(C)C	7	2	17*	0	-5	1	-1	4
CCOC(=O)Cc1csc(N/N=C/c2cccc([N+](=O)[O-])c2)n1	-4	15	14*	-5	16	1	0	10
CC(=O)c1cccc(N/C=C\c2nnnn2-c2ccc(F)cc2)c1	2	-4	16*	2	5	-5	6	3
Cc1cc(C(=O)N2CCC2(C)C(=O)NCCC#N)nn1C (centres undefined)	15	x	-1	2	-8	-6	x	x
CC(C)(C)n1nnnc1C(c1ccccc1)N1CCN(C/C=C/c2ccccc2)CC1 (centres undefined)	x	x	x	0	-12	-3	x	x
Cc1ccc(S(=O)(=O)N2CCN(S(=O)(=O)N3CCC(C)CC3)CC2)cc1C	-2	-4	10*	4	-8	3	4	3
Cc1ccc(NS(=O)(=O)c2ccc(-n3cccn3)cc2)cc1Cl	13	x	13*	0	-6	4	0	8
COc1cc(/C=N/NC(=S)NC2CC3CC2C2C=CCC32)ccc1O (centres undefined)	-16	-3	9.9*	10	0	-9	5	8
Fc1cccc(Nc2nc(-c3ccncc3)nc3ccccc23)c1	27	2	12*	9	48	-3	1	6
SMILES	MC4R antag cAMP	B2AR ag	MC4R ag barr	TAAR1 ag	TAAR1 antagonist	HTR2A ag	MC4R barr ag	MOR DOR agonist
CCc1cnc(Nc2nc(C(N)Cc3ccc(F)cc3)cs2)nc1 (centres undefined)	-4	x	5	35	-5	-4	x	x
Cc1oc2ccc(Br)cc2c(=O)c1-c1nn[nH]n1	-4	11	-1	-1	-6	-3	x	x
O=C(CSc1ccc(F)cc1)Nc1ccc(C2SCCS2)cc1	11	3	10*	-1	5	-4	0	2
O=C(CSc1nnnn1-c1ccc(F)cc1)Nc1nc2ccccc2s1	5	0	31*	9	-12	10	0	8
CCSc1ccc(-c2cc(NC=O)c3ncc(-c4cccc(C(=O)NCCN(C)C)c4)n3c2)cc1	2	x	11*	1	11	-10	13*	11
CN(C)CCNC(=O)c1cccc(-c2cnc3c(NC=O)cc(/C=C/c4ccccc4)cn23)c1	-5	x	17*	2	-9	-13	7	3
Cc1cc(C(=O)COC(=O)c2ccc[nH]c2=O)c(C)n1CCc1ccc(F)cc1	-6	0	-2	14	0	-4	x	x
N=C(N)SCCc1cccc(CCSC(=N)N)c1	15	6	0	1	5	-7	x	x
Cc1ccc(CN2CC(C(=O)Nc3nnc(SCc4c(Cl)cccc4Cl)s3)CC2=O)cc1 (centres undefined)	2	-11	29*	3	-17	6	8	4
COC(=O)c1cccc(N2CCCC2=O)c1	-1	-6	4	2	-39	8	x	x
Cc1cc(-c2ccccc2)nc(N/N=C/c2ccc(O)cc2O)n1	14	14	0	9	45	-5	x	x
C[C@@H]1C=CCCO[C@]12C(=O)N(Cc1ccc(Br)cc1)c1ccccc12	x	x	x	0	-9	x	x	x

Bioassay records from PubChem.
